Experimental findings from ChEMBL document CHEMBL3244057, “Diazepines. 5. Synthesis and biological action of 6-phenyl-4H-pyrrolo[1,2-a][1,4]benzodiazepines” (J Med Chem, 1978) are described below.

Data set [1] has as its system Mus musculus. The data set can be described thus: Toxicity in po dosed ddY mouse assessed as motor incoordination by rotarod test. The data set is classed as organism-based. The conditions noted are these: in vivo. The procedure, abridged: (§1)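 Male ddY mice (18–24 g) were dosed orally with compound suspended in 5% arabic gum, six mice per dose. Three or four doses were chosen from 100, 30, 10, 3, 1, 0.3 and 0.1 mg/kg. ED50 was calculated by the Litchfield-Wilcoxon method. Muscle relaxation was scored on an inclined wooden board, and fighting was induced by electrofootshock.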

The subject of data set [2] is Mus musculus. Put plainly: Induction of sedative activity in po dosed ddY mouse assessed as potentiation of thiopental-induced response. The data set is classed as functional. The procedure, abridged:
as §1

The subject of data set [3] is Mus musculus. The data set can be described thus: Anticonvulsant activity in po dosed ddY mouse assessed as reduction of maximal electroshock-induced seizure. The class given is functional.
In data set [4] the test system is Mus musculus. Put plainly: Anticonvulsant activity in po dosed ddY mouse assessed as reduction of pentylenetetrazole-induced seizure. The class given is functional. In short, it runs like this: as §1
Data set [5] has as its system Mus musculus. The data set can be described thus: Muscle relaxant activity in po dosed ddY mouse. The class given is functional. In short, it runs like this:
as §1

Data set [6] relates to Mus musculus. Put plainly: Taming activity in po dosed electrofootshock-induced fighting ddY mouse. The data set is classed as functional. In short, it runs like this: as §1
A short description of data set [7]: Ratio of compound ED50 to diazepam ED50 for toxicity in po dosed ddY mouse assessed as motor incoordination. The class given is organism-based. The conditions noted are these: in vivo, read-out: Ratio ED50.
The nature of data set [8]: Acute toxicity in po dosed ddY mouse assessed as mortality measured for 2 weeks. The conditions noted are these: in vivo. The data set is classed as organism-based. The procedure, abridged: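 Male ddY mice (18–24 g) were dosed orally with compound suspended in 5% arabic gum. Groups of four received 1000 or 2000 mg/kg, and a group of eight received 3000 mg/kg. Deaths were recorded over a 2-week observation period.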

Usually ED50 stands for the dose that gives a 50% effect, or the effect in half of the subjects. On to `Clc1ccc2c(c1)C(c1ccccc1)=NCc1cccn1-2`, for which the ED50 in the data set on Mus musculus [1] was greater than 100 mg/kg; with Mus musculus [2], 44 mg/kg.

Turning to `Clc1ccc2c(c1)C(c1ccccc1Cl)=NCc1cccn1-2`, the figures for the ED50 in the data set with Mus musculus [1] and in the data set with Mus musculus [2] were greater than 100 mg/kg and 18 mg/kg, respectively.

On to `Fc1ccccc1C1=NCc2cccn2-c2ccc(Cl)cc21`, for which the ED50 was greater than 100 mg/kg in the data set with Mus musculus [1]; greater than 100 mg/kg in the data set on Mus musculus [3]; 100 mg/kg in the data set on Mus musculus [4]; greater than 100 mg/kg with Mus musculus [5]; 39 mg/kg with Mus musculus [6]; 5.2 mg/kg with Mus musculus [2].

In the case of `Cc1ccc2n1-c1ccccc1C(c1ccccc1)=NC2`, the ED50 is greater than 100 mg/kg in the data set with Mus musculus [1]; greater than 100 mg/kg in the data set on Mus musculus [3]; greater than 100 mg/kg with Mus musculus [4]; greater than 100 mg/kg in the data set with Mus musculus [5]; greater than 100 mg/kg in the data set with Mus musculus [6]; 22 mg/kg in the data set on Mus musculus [2].

For `Cc1ccc2n1-c1ccc(Cl)cc1C(c1ccccc1)=NC2`, the ED50 is greater than 100 mg/kg in the data set on Mus musculus [1]; greater than 100 mg/kg in the data set with Mus musculus [3]; 100 mg/kg with Mus musculus [4]; greater than 100 mg/kg with Mus musculus [5]; greater than 100 mg/kg with Mus musculus [6]; 46 mg/kg in the data set with Mus musculus [2].

`Cc1ccc2n1-c1ccc([N+](=O)[O-])cc1C(c1ccccc1)=NC2`: the 50% effective dose (ED50) is greater than 100 mg/kg with Mus musculus [1]; greater than 100 mg/kg with Mus musculus [3]; no less than 100 mg/kg in the data set on Mus musculus [4]; greater than 100 mg/kg with Mus musculus [5]; greater than 100 mg/kg with Mus musculus [6]; 5.8 mg/kg with Mus musculus [2].

On to `Cc1ccc2n1-c1ccc(Cl)cc1C(c1ccccc1Cl)=NC2`, for which the ED50 stood at 100 mg/kg in the data set with Mus musculus [1] and 2.8 mg/kg with Mus musculus [2].

As to `Cc1ccc2n1-c1ccc(Cl)cc1C(c1ccccc1F)=NC2`, the ED50 was greater than 100 mg/kg in the data set on Mus musculus [1] and 6.9 mg/kg in the data set on Mus musculus [2].

As for `Cc1cc2n(c1C)-c1ccccc1C(c1ccccc1)=NC2`, the ED50 was greater than 100 mg/kg with Mus musculus [1]; greater than 100 mg/kg with Mus musculus [3]; greater than 100 mg/kg in the data set with Mus musculus [4]; greater than 100 mg/kg in the data set on Mus musculus [5]; greater than 100 mg/kg with Mus musculus [6]; greater than 30 mg/kg in the data set with Mus musculus [2].

On to `Cc1cc2n(c1C)-c1ccc(Cl)cc1C(c1ccccc1)=NC2`, for which the median effective dose (ED50) was greater than 100 mg/kg in the data set on Mus musculus [1] and 21 mg/kg in the data set with Mus musculus [2].

Turning to `Cc1cc2n(c1C)-c1ccc(Cl)cc1C(c1ccccc1Cl)=NC2`, the ED50 was 40 mg/kg in the data set on Mus musculus [1] and 2.6 mg/kg with Mus musculus [2].

In the case of `Cc1cc2n(c1C)-c1ccc(Cl)cc1C(c1ccccc1F)=NC2`, the ED50 was greater than 100 mg/kg with Mus musculus [1] and 8 mg/kg with Mus musculus [2].

For the compound `CCc1cc2n(c1C)-c1ccc(Cl)cc1C(c1ccccc1Cl)=NC2`, the ED50 with Mus musculus [1] is 16.2 mg/kg; in the data set on Mus musculus [2], 0.6 mg/kg.

`CCc1cc2n(c1C)-c1ccc(Cl)cc1C(c1ccccc1F)=NC2`: the ED50 in the data set with Mus musculus [1] was greater than 100 mg/kg; with Mus musculus [2], 2.2 mg/kg.

As for `CCc1cc2n(c1C)-c1ccc(Cl)cc1C(c1c(F)cccc1F)=NC2`, the ED50 is greater than 100 mg/kg in the data set on Mus musculus [1], 16.6 mg/kg in the data set on Mus musculus [4] and 3 mg/kg in the data set on Mus musculus [2].

For orientation: LD50 means the dose expected to kill half of the subjects tested. For the compound `Cc1cc(C)n2c1CN=C(c1ccccc1Cl)c1cc(Cl)ccc1-2`, in data set [7], the selectivity ratio came out at 2. Moreover, the values for the 50% effective dose (ED50) with Mus musculus [1], with Mus musculus [4] and with Mus musculus [2] were 15.5 mg/kg, 1.4 mg/kg and 0.34 mg/kg, respectively. Moreover, in data set [8], the median lethal dose (LD50) at 336 h stood at 930 mg/kg.

On to `Cc1cc(C)n2c1CN=C(c1ccccc1F)c1cc(Cl)ccc1-2`, for which the median effective dose (ED50) was greater than 30 mg/kg in the data set with Mus musculus [1], 20.5 mg/kg in the data set on Mus musculus [5] and 2.4 mg/kg in the data set on Mus musculus [2].

In the case of `Cc1cc(C)n2c1CN=C(c1c(F)cccc1F)c1cc(Cl)ccc1-2`, the ED50 in the data set on Mus musculus [1] was determined as 16.2 mg/kg; in the data set on Mus musculus [5] it was 6.4 mg/kg; in the data set with Mus musculus [2], 0.7 mg/kg.

Take `CN1C(=O)CN=C(c2ccccc2)c2cc(Cl)ccc21` [DIAZEPAM]: the ED50 with Mus musculus [1] was determined as 5.4 mg/kg; in the data set with Mus musculus [4] it was 0.6 mg/kg; with Mus musculus [5] it was 0.6 mg/kg; in the data set with Mus musculus [2] it was 0.3 mg/kg.
